AF4-AF9 inh: inhibitors of AF4 peptide binding to AF9, primary screen, biochemical, AlphaScreen, biotin-AF4 peptide, FLAG-AF9, single point | inhibition, % at 10 µM | Protein AF-9 (Homo sapiens), P42568 | 350,000 tested, 0.47% active;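 active means every replicate reaching a set inhibition limit, whatever the replicate mean, cut at about 25% in these data; inconclusive means mean inhibition reaches that limit but some replicates miss it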;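 further: 0% = plate neutral control median and 100% = total signal loss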
CaV13 FRET inh: Disruptors of the CACNA1D IQ motif to Ca2+-dependent inactivation inhibitor domain association, primary screening, Förster resonance energy transfer in intact living …. HEK cells, CFP/YFP FRET ICDI-IQ, plate reader, 10 min; percent FRET-ratio fall versus neutral wells. 340,000 tested, 0.098% active. inhibition, % at 12.3 µM. AID 743397;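 active means mean replicate inhibition of at least 30% and at least 1% of replicates passing that level; inconclusive means only one of the two criteria is met; inactive means neither criterion is met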;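 further: 0% = median of the neutral control wells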
SIRT5 inh: SIRT5 desuccinylase inhibitors, primary screen, biochemical, fluorescence imaging, single point, set 5 | NAD-dependent protein deacylase sirtuin-5, mitochondrial (Homo sapiens), Q9NXA8 | Purified SirT5, succinyl-peptide AMC, trypsin-coupled fluorescence | inhibition, % at 15 µM | 330,000 tested, 1.1% active; in the data active means inhibition above about 15%; inconclusive means no clear call, values can overlap the other calls
Target sequence (Q9NXA8 whole entry, looked up): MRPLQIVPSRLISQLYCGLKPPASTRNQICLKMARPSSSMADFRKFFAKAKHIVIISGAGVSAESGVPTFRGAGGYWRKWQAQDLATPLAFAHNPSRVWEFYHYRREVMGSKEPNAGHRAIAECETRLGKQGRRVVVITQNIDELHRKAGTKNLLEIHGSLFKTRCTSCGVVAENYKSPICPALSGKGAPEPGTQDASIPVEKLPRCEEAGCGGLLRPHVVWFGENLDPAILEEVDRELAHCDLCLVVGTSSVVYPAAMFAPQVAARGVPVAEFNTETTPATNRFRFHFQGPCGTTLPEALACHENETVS
DENV2 CPE: inhibitors of DENV2 cytopathic effect, primary screen, cell-based, plate reader, single concentration | DENV2-infected cells, cytopathic effect rescue | CPE inhibition, % at 9.99 µM | 350,000 tested, 1.7% active; in the data active means CPE inhibition above about 20%, passing the limit was not always enough; inconclusive means no clear call, values can overlap the other calls; tested in BHK-21 cells;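 further: 0% = median of neutral control wells and 100% = median of positive control wells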
S100A4 MyoIIA: inhibitors of S100A4-myosin IIA peptide binding, primary screen, biochemical, fluorescence polarization, TAMRA-MyoIIA peptide. inhibition, % at 10.7 µM. AID 652163, 2013. 360,000 tested, 0.14% active. Protein S100-A4 (Homo sapiens), P26447;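 active means mean inhibition of at least 70% across replicates, with every replicate also reaching that level; inconclusive means mean inhibition reaches 70% but some replicates fall short; inactive means mean inhibition below 70%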
Target sequence (P26447 whole entry, looked up): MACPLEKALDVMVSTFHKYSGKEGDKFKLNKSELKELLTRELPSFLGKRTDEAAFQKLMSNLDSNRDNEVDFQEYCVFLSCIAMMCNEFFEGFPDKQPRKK
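Material: human S100A4 monomer with TAMRA-labelled myosin IIA peptide; buffer or medium: HEPES pH 7.2 with CaCl2, KCl, NaCl, DTT, Triton; compound dosing: one concentration per compound; schedule: 5 min incubation before reading; benchmarks: neutral control DMSO, positive control TFP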
* marks the source's active call; other numbers are inactive results; ? = inconclusive; . = no result given. Sampled rows, rich in hits. Any-hit rate of the full collection: about 2.7%.

SMILES	AF4-AF9 inh	CaV13 FRET inh	SIRT5 inh	DENV2 CPE	S100A4 MyoIIA
COc1ccc(CN2C[C@H](C)[C@@H](OC)CN(C)C(=O)c3cc(NC(=O)c4nc5ccccc5s4)ccc3OC[C@@H]2C)cc1	0.6	.	.	31.0*	-30.9
O=C(CCN1C(=O)/C(=C/c2ccc3c(c2)OCO3)SC1=S)Nc1cccc(C(=O)O)c1	-1.9	-6.0	17.3*	-2.6	4.7
CO[C@@H]1CN(C)C(=O)c2cc(NS(C)(=O)=O)ccc2OC[C@@H](C)N(C(=O)CN(C)C)C[C@@H]1C	-1.2	.	-2.9	20.6*	-3.3
C[C@H](NC(=O)C[C@@H]1C[C@@H]2c3cc(NC(=O)Nc4ccc(C(F)(F)F)cc4)ccc3O[C@@H]2[C@@H](CO)O1)c1ccccc1	1.6	.	.	1.6	85.4*
Cc1ccc(NC(=O)COc2cccc(/C=C3\SC(=S)N(CCC(=O)O)C3=O)c2)cc1Cl	-6.1	5.8	26.8*	-3.1	3.5
COc1ccc(-c2sc3cc4c(cc3c2C#Cc2cncn2C)OCO4)cc1	5.9	-9.7	.	34.2*	-1.4
CCCN(CCC)CCCNC(=O)c1cc2c(=O)[nH]c3ccccc3c2n1C	0.0	-0.3	-2.6	28.6*	4.1
C[C@H](CO)N1C[C@H](C)[C@H](CN(C)S(=O)(=O)c2cn(C)cn2)Oc2ccc(NC(=O)Cc3cn(C)c4ccccc34)cc2CC1=O	1.2	.	3.7	-2.3	-3.8
COc1ccc(NC(=O)Nc2ccc3c(c2)C(=O)N([C@H](C)CO)C[C@H](C)[C@@H](CN(C)S(=O)(=O)c2cccs2)OCCCC[C@@H](C)O3)cc1	0.2	.	19.2*	-0.7	10.0
C=CCOC(=O)C1=C[C@@H](C2CCCCC2)C[C@@H](OCc2ccc(CO)cc2)O1	-5.7	-5.1	0.0	48.3*	1.8
CCN(C[C@H]1N[C@@](C)(C(=O)OC)[C@H]2C(=O)N(C)C(=O)[C@@H]12)C(=O)c1ccc(F)cc1	-1.8	-5.0	27.8*	?	-1.5
O=[N+]([O-])c1ccccc1/C=N\N1CCN(c2ccccc2)CC1	6.6	-7.2	-4.9	-2.8	3.2
O=C(C[C@H]1C[C@H](C(=O)N2CCCCC2)[C@@]2(CCc3ccccc3)c3[nH]c4cc(-c5ccco5)ccc4c3CCN2C1=O)NCCN1CCOCC1	26.0*	-7.2	-4.6	-11.6	-0.2
C/C(=N\NC(=S)Nc1cccc(C)c1)c1ccccc1	.	-5.3	.	.	.
CC[C@]12c3[nH]c4ccccc4c3CCN1C(=O)C(CC(=O)NC/C=C(\C)CCC=C(C)C)C[C@@H]2C(=O)N1CCN(C(=O)c2ccco2)CC1 (some centres not stated)	0.3	-5.6	16.3*	0.5	2.8
COCCNC(=O)C1(C)CCN(C(=O)c2ccc3sccc3c2)C1 (configuration not stated)	0.1	-3.1	.	53.7*	-4.3
CCCNC(=O)N1CC2(CN(Cc3ccc(OC)cc3)C2)c2c(n(C)c3cc(OC)ccc23)[C@H]1CO	35.7*	.	.	-3.0	.
CO[C@H]1CN(C)C(=O)c2cc(NS(C)(=O)=O)ccc2OC[C@H](C)N(C(=O)CN(C)C)C[C@@H]1C	-1.5	.	-5.9	63.6*	13.4
C[C@@H]1CN([C@H](C)CO)C(=O)Cc2cc(NS(=O)(=O)c3ccccc3)ccc2O[C@@H]1CN(C)S(=O)(=O)c1ccc(F)cc1	.	.	.	2.6	.
C[C@@H]1CN([C@@H](C)CO)C(=O)Cc2cc(NS(=O)(=O)c3cccs3)ccc2O[C@@H]1CN(C)Cc1ccc(-c2ccccc2)cc1	0.3	.	-6.7	44.3*	-3.6
CNC(=S)NNC(=O)c1ccc2c(c1)OCO2	-1.6	-6.2	-0.3	2.3	-2.0
COc1ccc(S(=O)(=O)N(C)C[C@H]2OCCCC[C@H](C)Oc3ccc(NC(=O)NC(C)C)cc3C(=O)N([C@H](C)CO)C[C@H]2C)cc1	-1.4	.	1.5	-4.5	1.9
C[C@@H](O)C#Cc1ccc2c(c1)O[C@@H](CN(C)Cc1ccccc1)[C@@H](C)CN([C@@H](C)CO)S2(=O)=O	-4.4	.	-2.1	-1.5	1.0
O=C1NC(=O)/C(=C/c2ccc(-c3cc(C(=O)O)ccc3Cl)o2)S1	-4.1	-1.7	25.8*	-0.6	-2.5
COc1cccc(OC)c1C(=O)N1CCN(Cc2c[nH]c3ccccc23)CC1	0.3	-5.7	0.7	54.6*	-10.3
SMILES	AF4-AF9 inh	CaV13 FRET inh	SIRT5 inh	DENV2 CPE	S100A4 MyoIIA
COc1ccc(NC(=O)Nc2ccc3c(c2)CC(=O)N([C@@H](C)CO)C[C@@H](C)[C@H](CN(C)C(=O)Nc2c(C)noc2C)O3)cc1	.	.	.	-2.4	.
Cc1ccc(S(=O)(=O)N(C)C[C@H]2Oc3ccc(NC(=O)Nc4ccccc4)cc3C(=O)N([C@H](C)CO)C[C@@H]2C)cc1	3.2	.	1.9	-9.9	0.1
Cc1cc(C)c2nc3sc(=Cc4ccc(-c5ccccc5C(=O)O)o4)c(=O)n3c2c1	-2.1	-5.4	1.8	?	-2.9
CCN(C[C@@H]1[C@@H](c2ccccc2)[C@H](CO)N1C(C)=O)C(=O)c1cccc(F)c1	-0.3	.	-0.3	2.7	-19.5
Cc1ccc(S(=O)(=O)Nc2ccc3c(c2)C(=O)N([C@H](C)CO)C[C@H](C)[C@H](CN(C)C(=O)Nc2ccc(C(F)(F)F)cc2)OCCCC[C@@H](C)O3)cc1	-0.2	.	6.3	4.8	-3.4
Cc1cc([N+](=O)[O-])nn1CCCC(=O)Nc1sc2c(c1C(N)=O)CCC(C)C2 (configuration not stated)	27.9*	-4.9	-5.5	13.4	-0.5
CN(C)c1ccc(/C=C/c2ccc3ccccc3[n+]2C)cc1	.	-5.6	.	.	.
Cc1c(OCC(=O)NCCCN2CCCC2=O)ccc2c3c(c(=O)oc12)CCCC3	-1.6	-5.6	-12.1	-2.2	-3.7
COc1ccccc1OCc1ccc(C(=O)N(C)c2ccccc2)o1	1.1	38.7*	.	?	5.4

High-throughput results (PubChem)
